Experiments:
Liver microsome [1] = test: Drug level in human liver microsomes treated with 1 uM 17-DMAG by liquid chromatography-tandem mass spectrometry in presence of 1 uM quinidine CYP2D6 inhibitor; format: ADME
Method in brief: (§1)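 Pooled HLMs in 0.1 M phosphate buffer pH 7.4 with 1 mM β-NADPH, 3.3 mM MgCl2 and the selective inhibitor were preincubated 3 min at 37°C in a shaking water bath. 17-DMAG (1 µM final) was then added and incubated 20 min at 37°C, with parallel no-inhibitor controls. M1, M2, M3, M4 and M6 were quantified by LC-MS/MS MRM. Inhibition was taken as the ratio of metabolite formed with versus without inhibitor.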

Cytochrome P450 2D6 = Cytochrome P450 2D6 (Homo sapiens, UniProt P10635); test: Drug level assessed as human recombinant CYP2D6-mediated oxidative metabolism treated with 1 uM 17-DMAG relative to CYP3A4; format: ADME; conditions: recombinant enzyme
Cytochrome P450 2D6, sequence (P10635 whole entry): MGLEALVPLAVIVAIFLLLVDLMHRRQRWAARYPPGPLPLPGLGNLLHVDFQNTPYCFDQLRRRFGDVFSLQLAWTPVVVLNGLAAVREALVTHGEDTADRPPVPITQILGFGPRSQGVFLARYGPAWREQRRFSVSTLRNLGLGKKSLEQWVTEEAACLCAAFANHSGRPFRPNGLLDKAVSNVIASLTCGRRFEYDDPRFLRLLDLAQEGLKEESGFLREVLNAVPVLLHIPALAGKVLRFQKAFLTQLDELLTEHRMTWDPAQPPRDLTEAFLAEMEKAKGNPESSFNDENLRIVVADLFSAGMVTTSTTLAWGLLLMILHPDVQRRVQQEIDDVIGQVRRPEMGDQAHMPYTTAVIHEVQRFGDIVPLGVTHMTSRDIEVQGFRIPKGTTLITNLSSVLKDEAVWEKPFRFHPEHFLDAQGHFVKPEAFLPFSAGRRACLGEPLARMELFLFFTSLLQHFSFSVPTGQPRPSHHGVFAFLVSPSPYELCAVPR
Method in brief: (§2)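 Recombinant human P450 (E. coli-expressed, coexpressed with cytochrome b5), 20 pmol per 200 µl incubation with 0.2 mg reduced β-NADPH and 3.3 mM MgCl2 in 0.1 M phosphate buffer pH 7.4. Preincubated at 37°C in a shaking water bath, then 1 µM 17-DMAG added. E. coli control microsomes lacking P450 cDNA served as negative control. Metabolite (M1–M4, M6) formation rates were read by LC-MS/MS MRM and expressed as percent of the CYP3A4 rate.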

Cytochrome P450 2A6 = molecular target: T1, Cytochrome P450 2A6 (Homo sapiens, UniProt P11509); test: Drug level assessed as human recombinant CYP2A6-mediated oxidative metabolism treated with 1 uM 17-DMAG relative to CYP3A4; format: ADME; conditions: recombinant enzyme; method in brief: as §2
T1 sequence (P11509 whole entry): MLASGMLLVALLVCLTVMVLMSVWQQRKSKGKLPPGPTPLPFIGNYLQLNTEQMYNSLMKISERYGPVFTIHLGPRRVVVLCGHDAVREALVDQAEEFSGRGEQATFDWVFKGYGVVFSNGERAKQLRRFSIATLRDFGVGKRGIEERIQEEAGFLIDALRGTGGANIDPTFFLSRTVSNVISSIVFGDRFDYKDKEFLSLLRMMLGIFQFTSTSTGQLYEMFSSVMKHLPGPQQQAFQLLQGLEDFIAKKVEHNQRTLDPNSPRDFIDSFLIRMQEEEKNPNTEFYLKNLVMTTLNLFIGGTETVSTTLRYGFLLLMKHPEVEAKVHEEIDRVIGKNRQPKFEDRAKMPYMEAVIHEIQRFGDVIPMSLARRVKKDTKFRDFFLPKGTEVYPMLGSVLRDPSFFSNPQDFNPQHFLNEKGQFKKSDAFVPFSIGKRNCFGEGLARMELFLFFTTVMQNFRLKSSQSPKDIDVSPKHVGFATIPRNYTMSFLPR

Cytochrome P450 2C8 = molecular target: T2, Cytochrome P450 2C8 (Homo sapiens, UniProt P10632); test: Drug level assessed as human recombinant CYP2C8-mediated oxidative metabolism treated with 1 uM 17-DMAG relative to CYP3A4; format: ADME; conditions: recombinant enzyme; method in brief: as §2
T2 sequence (P10632 whole entry): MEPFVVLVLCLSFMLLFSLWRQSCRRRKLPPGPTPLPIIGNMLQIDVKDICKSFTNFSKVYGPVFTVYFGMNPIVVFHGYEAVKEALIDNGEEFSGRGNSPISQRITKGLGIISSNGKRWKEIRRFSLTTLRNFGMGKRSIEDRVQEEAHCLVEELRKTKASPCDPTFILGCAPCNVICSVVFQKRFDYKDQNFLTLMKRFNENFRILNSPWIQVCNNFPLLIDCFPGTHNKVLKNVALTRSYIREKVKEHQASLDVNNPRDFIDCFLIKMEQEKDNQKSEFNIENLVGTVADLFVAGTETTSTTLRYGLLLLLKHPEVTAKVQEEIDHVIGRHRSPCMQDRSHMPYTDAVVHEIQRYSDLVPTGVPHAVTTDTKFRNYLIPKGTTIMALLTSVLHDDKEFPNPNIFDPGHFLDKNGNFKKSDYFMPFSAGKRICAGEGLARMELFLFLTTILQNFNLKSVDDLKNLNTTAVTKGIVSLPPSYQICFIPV

Liver microsome [2] = test: Drug level in human liver microsomes treated with 1 uM 17-DMAG by liquid chromatography-tandem mass spectrometry in presence of 10 uM alpha-naphthoflavone CYP1A2 inhibitor; format: ADME; method in brief: as §1
Liver microsome [3] = test: Retention time in human liver microsomes treated with 10 uM […] after 2 hrs by liquid chromatography-tandem mass spectrometry; format: ADME
Method in brief: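 17-DMAG (10 µM initial) was incubated with HLMs (1 mg/ml) in 0.1 M phosphate buffer with 3.3 mM MgCl2 and 1 mM β-NADPH at 37°C for 2 h alongside negative controls, then quenched with ice-cold acetonitrile. Samples were run on a C18 column with a 0.1% formic acid/ammonium formate–acetonitrile gradient (10–90% B in 10 min) using MS full scan, MRM, EPI and MS3 scans.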

Liver microsome [4] = test: Drug level in human liver microsomes treated with 1 uM 17-DMAG by liquid chromatography-tandem mass spectrometry in presence of 1 uM quercetin CYP2C8 inhibitor; format: ADME; method in brief: as §1
Cytochrome P450 2C19 = Cytochrome P450 2C19 (Homo sapiens, UniProt P33261); test: Drug level assessed as human recombinant CYP2C19-mediated oxidative metabolism treated with 1 uM 17-DMAG relative to CYP3A4; format: ADME; conditions: recombinant enzyme; method in brief: as §2
Cytochrome P450 2C19, sequence (P33261 whole entry): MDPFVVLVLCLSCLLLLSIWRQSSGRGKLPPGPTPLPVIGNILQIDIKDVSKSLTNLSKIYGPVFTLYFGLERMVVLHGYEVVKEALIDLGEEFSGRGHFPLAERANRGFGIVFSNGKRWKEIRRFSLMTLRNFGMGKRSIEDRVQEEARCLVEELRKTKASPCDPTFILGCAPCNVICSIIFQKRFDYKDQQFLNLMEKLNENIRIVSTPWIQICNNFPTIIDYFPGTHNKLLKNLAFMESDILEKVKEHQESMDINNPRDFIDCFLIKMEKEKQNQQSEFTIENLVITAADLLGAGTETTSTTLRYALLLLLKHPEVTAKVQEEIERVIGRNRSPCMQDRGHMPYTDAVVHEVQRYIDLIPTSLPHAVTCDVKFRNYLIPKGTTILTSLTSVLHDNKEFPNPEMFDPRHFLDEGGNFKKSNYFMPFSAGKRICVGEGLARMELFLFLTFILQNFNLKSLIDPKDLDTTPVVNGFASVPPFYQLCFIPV

Liver microsome [5] = test: Drug level in human liver microsomes treated with 1 uM 17-DMAG by liquid chromatography-tandem mass spectrometry in presence of 1 uM tranylcypromine CYP2A6 inhibitor; format: ADME; method in brief: as §1
Liver microsome [6] = test: Drug level in human liver microsomes treated with 1 uM 17-DMAG by liquid chromatography-tandem mass spectrometry in presence of 10 uM diethyldithiocarbamate CYP2E1 inhibitor; format: ADME; method in brief: as §1
Liver microsome [7] = test: Drug level in human liver microsomes treated with 1 uM 17-DMAGby liquid chromatography-tandem mass spectrometry in presence of 1 uM sulfaphenazole CYP2C9 inhibitor; format: ADME; method in brief: as §1
Liver microsome [8] = test: Drug level in human liver microsomes treated with 1 uM 17-DMAG by liquid chromatography-tandem mass spectrometry in presence of 10 uM ticlopidine CYP2B6 inhibitor; format: ADME; method in brief: as §1
Cytochrome P450 1A2 = molecular target: T3, Cytochrome P450 1A2 (Homo sapiens, UniProt P05177); test: Drug level assessed as human recombinant CYP1A2-mediated oxidative metabolism treated with 1 uM 17-DMAG relative to CYP3A4; format: ADME; conditions: recombinant enzyme; method in brief: as §2
T3 sequence (P05177 whole entry): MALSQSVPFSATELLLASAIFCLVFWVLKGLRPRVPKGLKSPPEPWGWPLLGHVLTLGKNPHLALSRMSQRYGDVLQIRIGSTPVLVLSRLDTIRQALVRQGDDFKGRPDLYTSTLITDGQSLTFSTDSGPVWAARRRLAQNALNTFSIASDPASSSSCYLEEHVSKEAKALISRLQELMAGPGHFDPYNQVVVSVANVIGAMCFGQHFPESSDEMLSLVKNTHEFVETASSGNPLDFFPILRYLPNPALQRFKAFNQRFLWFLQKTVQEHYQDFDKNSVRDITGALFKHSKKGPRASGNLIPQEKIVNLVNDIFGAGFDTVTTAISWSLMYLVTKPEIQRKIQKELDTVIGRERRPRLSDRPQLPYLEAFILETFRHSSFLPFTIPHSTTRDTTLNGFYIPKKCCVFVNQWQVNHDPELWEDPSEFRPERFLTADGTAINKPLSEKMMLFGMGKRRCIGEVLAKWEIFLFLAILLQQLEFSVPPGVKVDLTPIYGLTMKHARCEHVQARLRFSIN

Cytochrome P450 3A4 = Cytochrome P450 3A4 (Homo sapiens, UniProt P08684); test: Drug level assessed as human recombinant CYP3A4-mediated oxidative metabolism treated with 1 uM 17-DMAG after 30 mins by liquid chromatography-tandem mass spectrometry; format: ADME; conditions: recombinant enzyme, 0.5 h; method in brief: as §2
Cytochrome P450 3A4, sequence (P08684 whole entry): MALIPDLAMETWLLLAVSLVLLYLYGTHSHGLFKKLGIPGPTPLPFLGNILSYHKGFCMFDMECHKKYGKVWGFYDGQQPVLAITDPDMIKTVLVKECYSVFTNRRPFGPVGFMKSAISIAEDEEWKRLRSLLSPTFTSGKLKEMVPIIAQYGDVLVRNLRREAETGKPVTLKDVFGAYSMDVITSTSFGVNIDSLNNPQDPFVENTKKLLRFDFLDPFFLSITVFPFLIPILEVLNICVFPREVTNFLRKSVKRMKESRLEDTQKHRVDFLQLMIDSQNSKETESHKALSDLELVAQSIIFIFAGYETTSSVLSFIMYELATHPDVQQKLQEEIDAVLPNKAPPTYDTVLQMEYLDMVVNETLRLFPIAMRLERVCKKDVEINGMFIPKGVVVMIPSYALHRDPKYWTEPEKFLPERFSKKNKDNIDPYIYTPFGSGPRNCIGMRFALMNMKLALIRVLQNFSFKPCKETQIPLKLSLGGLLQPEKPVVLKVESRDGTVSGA

Liver microsome [9] = test: Drug metabolism in human liver microsomes assessed as (4E,6Z,8S,9S,10E,12S,13R,14S,16R)-19-(2-(dimethylamino)ethylamino)-13-hydroxy-10-(hydroxymethyl)-8,14-dimethoxy-4,12,16-trimethyl-3,20,22-trioxo-2-azabicyclo[16.3.1]docosa-1(21),4,6,10,18-pentaen-9-yl carbamate formation at 37 degC in presence of reduced GSH by liquid chromatography-tandem mass spectrometry; format: ADME; conditions: read-out: Km(app)
[10] = Total clearance in human; format: ADME, organism-based; conditions: in vivo
Cytochrome P450 3A5 = Cytochrome P450 3A5 (Homo sapiens, UniProt P20815); test: Drug metabolism assessed as human recombinant CYP3A5-mediated (4E,6Z,8S,9S,10E,12S,13R,14S,16R)-19-(2-(dimethylamino)ethylamino)-13-hydroxy-8,14-dimethoxy-4,10,12,16-tetramethyl-3,20,22-trioxo-2-azabicyclo[16.3.1]docosa-1(21),4,6,10,18-pentaen-9-yl carbamate formation at 1 uM relative to CYP3A4; format: ADME; conditions: recombinant enzyme
Cytochrome P450 3A5, sequence (P20815 whole entry): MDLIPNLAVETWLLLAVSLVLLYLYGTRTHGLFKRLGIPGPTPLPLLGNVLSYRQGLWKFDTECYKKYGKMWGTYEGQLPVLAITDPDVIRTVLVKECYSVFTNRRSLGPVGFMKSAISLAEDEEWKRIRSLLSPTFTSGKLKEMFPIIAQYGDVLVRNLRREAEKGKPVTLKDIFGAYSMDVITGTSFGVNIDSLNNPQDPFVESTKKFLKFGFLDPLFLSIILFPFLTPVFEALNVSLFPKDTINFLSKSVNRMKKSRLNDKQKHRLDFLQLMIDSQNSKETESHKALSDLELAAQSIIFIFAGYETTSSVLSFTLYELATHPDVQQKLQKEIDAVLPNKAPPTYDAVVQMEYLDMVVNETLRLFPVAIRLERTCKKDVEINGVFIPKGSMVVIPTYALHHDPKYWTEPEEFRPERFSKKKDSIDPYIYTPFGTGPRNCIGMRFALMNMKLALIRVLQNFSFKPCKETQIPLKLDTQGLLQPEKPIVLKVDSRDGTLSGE

Liver microsome [11] = test: Drug metabolism in human liver microsomes assessed as (4E,6Z,8S,9S,10E,12S,13R,14S,16R)-19-(2-(dimethylamino)ethylamino)-8,13-dihydroxy-14-methoxy-4,10,12,16-tetramethyl-3,20,22-trioxo-2-azabicyclo[16.3.1]docosa-1(21),4,6,10,18-pentaen-9-yl carbamate formation at 1 uM 17-DMAG by liquid chromatography-tandem mass spectrometry in presence of 1 uM ketoconazole CYP3A inhibitor; format: ADME
Cytochrome P450 2E1 = Cytochrome P450 2E1 (Homo sapiens, UniProt P05181); test: Drug metabolism assessed as human recombinant CYP2E1-mediated oxidative metabolism at 1 uM by liquid chromatography-tandem mass spectrometry; format: ADME; conditions: recombinant enzyme
Cytochrome P450 2E1, sequence (P05181 whole entry): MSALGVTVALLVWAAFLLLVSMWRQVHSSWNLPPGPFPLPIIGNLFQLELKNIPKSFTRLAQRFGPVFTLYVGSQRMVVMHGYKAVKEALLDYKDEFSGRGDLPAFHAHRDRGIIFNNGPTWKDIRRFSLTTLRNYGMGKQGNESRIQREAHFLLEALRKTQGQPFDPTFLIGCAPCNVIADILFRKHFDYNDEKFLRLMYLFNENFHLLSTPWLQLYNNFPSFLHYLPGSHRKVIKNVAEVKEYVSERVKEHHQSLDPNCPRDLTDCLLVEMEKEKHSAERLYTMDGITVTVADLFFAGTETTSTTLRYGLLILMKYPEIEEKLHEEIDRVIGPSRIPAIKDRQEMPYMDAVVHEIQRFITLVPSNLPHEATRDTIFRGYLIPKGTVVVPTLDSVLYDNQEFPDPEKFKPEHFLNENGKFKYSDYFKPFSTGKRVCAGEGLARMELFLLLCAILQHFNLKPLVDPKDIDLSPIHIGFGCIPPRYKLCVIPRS

Liver microsome [12] = test: Drug metabolism in human liver microsomes assessed as (4E,6Z,8S,9S,10E,12S,13R,14S,16R)-19-(2-(dimethylamino)ethylamino)-13,14-dihydroxy-8-methoxy-4,10,12,16-tetramethyl-3,20,22-trioxo-2-azabicyclo[16.3.1]docosa-1(21),4,6,10,18-pentaen-9-yl carbamate formation at 37 degC in presence of reduced GSH by liquid chromatography-tandem mass spectrometry; format: ADME; conditions: read-out: Km(app)
Liver microsome [13] = test: Metabolic stability in human liver microsomes at 5 uM by liquid chromatography-tandem mass spectrometry; format: ADME
Method in brief: (§3)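 Pooled human liver microsomes (1 mg/ml) were incubated at 37°C with substrate (5 µM final), 1 mM β-NADPH and 3.3 mM MgCl2 in 0.1 M phosphate buffer, with or without 5 mM reduced GSH. Aliquots were taken from 1 to 120 min and quenched in ice-cold acetonitrile containing internal standard. LC-MS/MS peak-area ratios to internal standard were normalised to the 1-min sample.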

Cytochrome P450 2B6 = molecular target: T4, Cytochrome P450 2B6 (Homo sapiens, UniProt P20813); test: Drug metabolism assessed as human recombinant CYP2B6-mediated oxidative metabolism at 1 uM by liquid chromatography-tandem mass spectrometry; format: ADME; conditions: recombinant enzyme
T4 sequence (P20813 whole entry): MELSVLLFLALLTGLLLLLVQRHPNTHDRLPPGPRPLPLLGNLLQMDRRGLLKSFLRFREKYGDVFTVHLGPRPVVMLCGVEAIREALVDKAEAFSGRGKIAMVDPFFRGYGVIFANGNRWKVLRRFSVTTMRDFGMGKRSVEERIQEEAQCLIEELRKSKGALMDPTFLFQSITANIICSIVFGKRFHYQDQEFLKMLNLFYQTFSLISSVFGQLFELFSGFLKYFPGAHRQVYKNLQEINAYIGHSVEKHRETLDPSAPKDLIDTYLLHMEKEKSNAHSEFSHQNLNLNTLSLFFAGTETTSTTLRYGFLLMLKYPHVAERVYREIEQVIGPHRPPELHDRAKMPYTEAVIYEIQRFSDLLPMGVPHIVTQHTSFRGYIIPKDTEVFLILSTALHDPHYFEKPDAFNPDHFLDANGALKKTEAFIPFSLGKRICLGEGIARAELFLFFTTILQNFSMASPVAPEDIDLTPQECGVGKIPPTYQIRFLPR

Cytochrome P450 2C9 = Cytochrome P450 2C9 (Homo sapiens, UniProt P11712); test: Drug metabolism assessed as human recombinant CYP2C9-mediated oxidative metabolism at 1 uM by liquid chromatography-tandem mass spectrometry; format: ADME; conditions: recombinant enzyme
Cytochrome P450 2C9, sequence (P11712 whole entry): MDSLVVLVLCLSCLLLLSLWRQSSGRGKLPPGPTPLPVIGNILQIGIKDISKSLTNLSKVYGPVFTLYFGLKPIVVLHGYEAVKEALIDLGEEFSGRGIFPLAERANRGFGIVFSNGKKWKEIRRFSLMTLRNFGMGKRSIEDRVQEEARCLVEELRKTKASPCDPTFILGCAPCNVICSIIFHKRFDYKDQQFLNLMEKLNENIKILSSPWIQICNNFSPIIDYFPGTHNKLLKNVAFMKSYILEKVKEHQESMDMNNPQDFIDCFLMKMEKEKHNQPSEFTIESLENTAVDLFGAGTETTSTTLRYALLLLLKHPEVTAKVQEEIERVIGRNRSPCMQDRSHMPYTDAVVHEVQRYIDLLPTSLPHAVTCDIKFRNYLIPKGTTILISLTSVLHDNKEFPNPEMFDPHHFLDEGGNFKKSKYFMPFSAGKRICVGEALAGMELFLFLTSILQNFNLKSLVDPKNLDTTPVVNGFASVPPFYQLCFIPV

[14] = Terminal half life in human; format: ADME, organism-based; conditions: in vivo, read-out: beta t1/2 (converted)
[15] = Drug metabolism in human liver microsomes assessed as stability after 2 hrs relative to control by liquid chromatography-tandem mass spectrometry; format: ADME; conditions: read-out: Stability; method in brief: as §3

CO[C@H]1/C=C\C=C(/C)C(=O)NC2=CC(=O)C(NC(O)CN(C)C)=C(C[C@@H](CO)C[C@H](OC)[C@H](O)[C@@H](CO)/C=C(\C)[C@@H]1OC(N)=O)C2=O (stereo not given in full)
Drug metabolism (Liver microsome [1]): metabolite_detected
Drug metabolism (Cytochrome P450 2D6): metabolite_detected
Drug metabolism (Cytochrome P450 2A6): metabolite_detected
Drug metabolism (Cytochrome P450 2C8): metabolite_detected
Drug metabolism (Liver microsome [2]): metabolite_detected
Retention_time (Liver microsome [3]): 6.8 min
Drug metabolism (Liver microsome [4]): metabolite_detected
Drug metabolism (Cytochrome P450 2C19): metabolite_detected
Drug metabolism (Liver microsome [5]): metabolite_detected
Drug metabolism (Liver microsome [6]): metabolite_detected
Drug metabolism (Liver microsome [7]): metabolite_detected
Drug metabolism (Liver microsome [8]): metabolite_detected
Drug metabolism (Cytochrome P450 1A2): metabolite_detected
Drug metabolism (Cytochrome P450 3A4): metabolite_detected

CO[C@H]1/C=C\C=C(/C)C(=O)NC2=CC(=O)C(NCCN(C)C)=C(C[C@@H](C)C[C@H](OC)[C@H](O)[C@@H](C)/C=C(\C)[C@@H]1OC(N)=O)C2=O (stereo in doubt) [ALVESPIMYCIN]
Km (Liver microsome [9]): 6.61 µM
clearance [10]: 123 mL/min
Drug metabolism (Cytochrome P450 3A5): metabolite_not_detected
Drug metabolism (Liver microsome [11]): metabolite_not_detected
Drug metabolism (Cytochrome P450 2E1): metabolite_not_detected
Km (Liver microsome [12]): 7.83 µM
Stability (Liver microsome [13]): Stable
Drug metabolism (Cytochrome P450 2B6): metabolite_not_detected
Drug metabolism (Cytochrome P450 2C9): metabolite_not_detected
half-life [14]: 16 h
remaining at 2 h [15]: 24%

Source: ChEMBL document CHEMBL3526066, “In vitro metabolism of 17-(dimethylaminoethylamino)-17-demethoxygeldanamycin in human liver microsomes” (Drug Metab Dispos, 2011)
